From ChEMBL document CHEMBL1137559, “Rational design of 5'-thiourea-substituted alpha-thymidine analogues as thymidine monophosphate kinase inhibitors capable of inhibiting mycobacterial growth” (J Med Chem, 2007) come the findings set out here.

The nature of data set [1]: Cytotoxicity against Vero cells at 100 uM after 3 days. In kind it is cell-based. Particulars: chlorocebus sabaeus. A digest of the protocol: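 Confluent Vero monolayers given serial compound dilutions; incubated 3 days at 37°C, humidified CO2 atmosphere; cultures inspected microscopically for altered morphology. MCC = concentration causing microscopic alteration of mock-infected cultures at day 3.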

The next data set concerns the target T1, Thymidylate kinase (Mycobacterium tuberculosis, UniProt P9WKE1).
T1 sequence (P9WKE1 whole entry): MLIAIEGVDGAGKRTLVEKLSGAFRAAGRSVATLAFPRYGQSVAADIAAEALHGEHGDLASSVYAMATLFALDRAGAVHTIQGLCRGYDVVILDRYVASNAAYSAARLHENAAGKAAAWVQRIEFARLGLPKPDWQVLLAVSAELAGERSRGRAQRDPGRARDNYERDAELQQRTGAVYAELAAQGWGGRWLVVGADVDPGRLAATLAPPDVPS
Briefly: Inhibition of Mycobacterium tuberculosis TMPK expressed in Escherichia coli by spectrophotometric assay. A digest of the protocol:
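Recombinant mycobacterial and human TMPK, both expressed in E. coli, run in an NADH-coupled assay (pyruvate kinase, lactate dehydrogenase, nucleoside diphosphate kinase, 2 units each) read at 334 nm. ATP 0.5 mM and dTMP 0.05 mM held constant; analogues 0.01–2 mM; Ki determined for each enzyme.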

Data set [2] in a line: Inhibition of human TMPK expressed in Escherichia coli by spectrophotometric assay.
In data set [3] the test system is Mycobacterium tuberculosis. Briefly: Growth inhibition of Mycobacterium tuberculosis H37Rv at 6.25 ug/mL by MABA assay. In kind it is functional. A digest of the protocol: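 Single-concentration screen in BACTEC 12B medium using the Microplate Alamar Blue Assay; percent inhibition recorded.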

pKi: −log10 of the molar value. Some results are limits rather than exact numbers.

The term pKi denotes the negative decadic logarithm of the Ki, by convention in mol/L. Turning to `Cc1cn([C@@H]2C[C@H](O)[C@@H](CNC(=S)NCCc3ccccc3)O2)c(=O)[nH]c1=O`, the MCC at 72 h, up to 100 µM in data set [1] is > 100 µM. The negative-log Ki (pKi) at Thymidylate kinase is 5.42; in data set [2], < 3.10.

The inhibition is how much of the control response was suppressed. Higher therefore signals a strong effect. With `Cc1cn([C@@H]2C[C@H](O)[C@@H](CNC(=S)Nc3ccc(Cl)c(Cl)c3)O2)c(=O)[nH]c1=O`, the MCC at 72 h, up to 100 µM in data set [1] was > 100 µM. For the same compound, in data set [3], the inhibition at 6.25 µg/mL worked out at 38%. For the same compound, the values for the pKi (at Thymidylate kinase; in data set [2]) were 6.00 and 3.56, respectively.

On to `Cc1cn([C@@H]2C[C@H](O)[C@@H](CNC(=S)Nc3ccc(N4CCOCC4)cc3)O2)c(=O)[nH]c1=O`, for which the pKi at Thymidylate kinase is 4.72.

Consider `Cc1cn([C@@H]2C[C@H](O)[C@@H](CNC(=S)NC34CC5CC(CC(C5)C3)C4)O2)c(=O)[nH]c1=O`, for which, in data set [1], the MCC at 72 h, up to 100 µM is > 100 µM. For the same compound, at Thymidylate kinase, the negative-log Ki (pKi) is 4.82.

`Cc1cn([C@@H]2C[C@H](O)[C@@H](CNC(=O)c3ccccc3)O2)c(=O)[nH]c1=O`: the negative-log Ki (pKi) at Thymidylate kinase was 4.46.

`Cc1cn(COCCNC(=S)Nc2ccccc2)c(=O)[nH]c1=O`: the MCC at 72 h, up to 100 µM in data set [1] was > 100 µM. The compound further showed a negative logarithm of the Ki (pKi) at Thymidylate kinase of 3.59.

On Thymidylate kinase, `Cc1cn([C@@H]2C[C@H](O)[C@@H](CN=[N+]=[N-])O2)c(=O)[nH]c1=O` had a negative logarithm of the Ki (pKi) of 4.58.

Turning to `Cc1cn([C@H]2C[C@H](CNC(=S)Nc3ccc(Cl)cc3)[C@@H](CO)O2)c(=O)[nH]c1=O`, the MCC at 72 h, up to 100 µM in data set [1] was > 100 µM. For the same compound, on Thymidylate kinase, the negative logarithm of the Ki (pKi) is 4.68.

Turning to `COc1ccc(NC(=S)NC[C@H]2C[C@H](n3cc(C)c(=O)[nH]c3=O)O[C@@H]2CO)cc1`, the MCC at 72 h, up to 100 µM in data set [1] was > 100 µM. At Thymidylate kinase, this compound gave a pKi of 4.34.

As for `Cc1cn([C@H]2C[C@H](CNC(=S)Nc3ccc(Cl)c(Cl)c3)[C@@H](CO)O2)c(=O)[nH]c1=O`, the MCC at 72 h, up to 100 µM in data set [1] was > 100 µM. Besides, the pKi on Thymidylate kinase was 5.14.

For `Cc1cn([C@H]2C[C@H](CNC(=S)Nc3ccc(OCc4ccccc4)cc3)[C@@H](CO)O2)c(=O)[nH]c1=O`, the MCC at 72 h, up to 100 µM in data set [1] was > 100 µM. At Thymidylate kinase, the pKi is 4.92.

On Thymidylate kinase, `Cc1cn([C@@H]2C[C@H](O)[C@@H](CNC(=S)NC(=O)c3ccccc3)O2)c(=O)[nH]c1=O` had a pKi of 5.14.

`Cc1cn([C@@H]2C[C@H](O)[C@@H](CNC(=S)NCc3ccccc3)O2)c(=O)[nH]c1=O`: at Thymidylate kinase, the pKi was 5.27.

Compound `Cc1cn([C@@H]2CC[C@@H](CNC(=S)Nc3ccc(Cl)c(C(F)(F)F)c3)O2)c(=O)[nH]c1=O` registered an inhibition at 6.25 µg/mL in data set [3] of 34%. Besides, the values for the negative logarithm of the Ki (pKi) (at Thymidylate kinase; in data set [2]) were 5.64 and < 3.30, respectively.

Compound `Cc1cn([C@@H]2C[C@H](O)[C@@H](CNC(=O)Nc3ccc(Cl)c(Cl)c3)O2)c(=O)[nH]c1=O` returned an inhibition at 6.25 µg/mL in data set [3] of 41%. The negative logarithm of the Ki (pKi) at Thymidylate kinase is 5.96; in data set [2], 3.94.

As for `Cc1cn([C@@H]2C[C@@H](CNC(=O)NC[C@H]3C[C@H](n4cc(C)c(=O)[nH]c4=O)O[C@@H]3CO)[C@H](CO)O2)c(=O)[nH]c1=O`, the pKi on Thymidylate kinase was 4.43; in data set [2], < 3.00.

For the compound `Cc1cn([C@@H]2C[C@H](O)[C@@H](CNC(=O)Nc3ccc(Cl)c(C(F)(F)F)c3)O2)c(=O)[nH]c1=O`, the inhibition at 6.25 µg/mL in data set [3] was 49%. Further, the results for the pKi (on Thymidylate kinase; in data set [2]) were 5.72 and 3.78, respectively.

With `Cc1cn([C@H]2C[C@H](CNC(=S)Nc3ccccc3)[C@@H](CO)O2)c(=O)[nH]c1=O`, the negative logarithm of the Ki (pKi) at Thymidylate kinase was 4.16.

With `Cc1cn([C@@H]2C[C@H](O)[C@@H](CNC(=S)Nc3ccc(Cl)c(C(F)(F)F)c3)O2)c(=O)[nH]c1=O`, the MCC at 72 h, up to 100 µM in data set [1] is > 100 µM. The compound further gave an inhibition at 6.25 µg/mL in data set [3] of 39%. Further, the values for the pKi (on Thymidylate kinase; in data set [2]) were 6.22 and 3.44, respectively.

On to `COc1ccc(NC(=S)NC[C@H]2O[C@H](n3cc(C)c(=O)[nH]c3=O)C[C@@H]2O)cc1`, for which the negative-log Ki (pKi) at Thymidylate kinase is 5.00.

Consider `Cc1cn([C@@H]2C[C@H](O)[C@@H](CNC(=S)NCc3ccc(Cl)c(C(F)(F)F)c3)O2)c(=O)[nH]c1=O`, for which the MCC at 72 h, up to 100 µM in data set [1] was > 100 µM. Moreover, the pKi on Thymidylate kinase is 5.59; in data set [2], 4.30.

In data set [3], `Cc1cn([C@@H]2C=C[C@@H](CNC(=S)Nc3ccc(Cl)c(C(F)(F)F)c3)O2)c(=O)[nH]c1=O` gave an inhibition at 6.25 µg/mL of 55%. In addition, the pKi is 5.42 on Thymidylate kinase and 3.72 in data set [2].

In the case of `Cc1cn([C@@H]2C[C@H](O)[C@@H](CNC(=S)Nc3ccccc3)O2)c(=O)[nH]c1=O`, the MCC at 72 h, up to 100 µM in data set [1] is > 100 µM. This compound also showed a pKi at Thymidylate kinase of 4.80.

In turn, `Cc1ccc(NC(=S)NC[C@H]2O[C@H](n3cc(C)c(=O)[nH]c3=O)C[C@@H]2O)cc1` had a negative-log Ki (pKi) on Thymidylate kinase of 5.11.

As for `Cc1ccc(NC(=S)NC[C@H]2C[C@H](n3cc(C)c(=O)[nH]c3=O)O[C@@H]2CO)cc1`, in data set [1], the MCC at 72 h, up to 100 µM was > 100 µM. Moreover, the negative logarithm of the Ki (pKi) at Thymidylate kinase was 4.44.

On to `Cc1cn([C@@H]2C[C@H](O)[C@@H](CNC(=S)NCCc3ccc(Cl)c(Cl)c3)O2)c(=O)[nH]c1=O`, for which the MCC at 72 h, up to 100 µM in data set [1] was > 100 µM. Moreover, the values for the negative logarithm of the Ki (pKi) (at Thymidylate kinase; in data set [2]) were 5.66 and 4.10, respectively.

With `Cc1cn([C@@H]2C[C@H](O)[C@@H](CNC(=S)Nc3ccc4c(c3)C(=O)OC43c4ccc(O)cc4Oc4cc(O)ccc43)O2)c(=O)[nH]c1=O`, the negative logarithm of the Ki (pKi) at Thymidylate kinase is 5.27.

The compound `Cc1cn(COCCNC(=S)Nc2ccc(Cl)c(C(F)(F)F)c2)c(=O)[nH]c1=O` returned an MCC at 72 h, up to 100 µM in data set [1] of 100 µM. Besides, at 6.25 µg/mL the inhibition in data set [3] was 34%. For the same compound, the pKi at Thymidylate kinase is 4.43.

On to `Cc1cn([C@@H]2C[C@H](O)[C@@H](CNC(=S)NC(c3ccccc3)c3ccccc3)O2)c(=O)[nH]c1=O`, for which the MCC at 72 h, up to 100 µM in data set [1] was > 100 µM. The values for the negative-log Ki (pKi) (at Thymidylate kinase; in data set [2]) were 5.31 and < 3.30, respectively.

In the case of `Cc1cn([C@@H]2C[C@H](O)[C@@H](CN)O2)c(=O)[nH]c1=O`, on Thymidylate kinase, the pKi was 4.80.

As to `Cc1cn([C@H]2C[C@H](CNC(=S)Nc3ccc(Cl)c(C(F)(F)F)c3)[C@@H](CO)O2)c(=O)[nH]c1=O`, the MCC at 72 h, up to 100 µM in data set [1] was > 100 µM. The negative-log Ki (pKi) was 5.30 on Thymidylate kinase and < 3.00 in data set [2].

With `Cc1cn([C@@H]2C[C@H](O)[C@@H](CNC(=S)Nc3ccc(Cl)cc3)O2)c(=O)[nH]c1=O`, the values for the negative logarithm of the Ki (pKi) (at Thymidylate kinase; in data set [2]) were 5.49 and < 3.00, respectively.
